This passage reports Tm and folding enthalpy results from the array DNA melting data of Ke et al. (doi:10.1101/2024.01.08.574731).

Data set [1] can be described thus: melting temperature; fluorescence melt of hairpins on a sequencing array, two-state fit, raised by 9.35 °C to match UV melts. The conditions noted are these: sodium 0.088 M. Put shortly:
(§1)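 Cy3 fluorescence of library hairpins on a sequenced MiSeq flow cell, with annealed Cy3 and quencher oligos, was imaged in 50 mM Na-HEPES pH 8.0, 25 mM NaCl in 2.5 °C steps up to 60 °C. Signals were normalised to pre-quench Cy3 and to control variants. Melting temperature and folding enthalpy came from bootstrapped two-state fits, inverse-variance combined over four replicates. Fitted temperatures were raised by 9.35 °C to match UV melts.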

Data set [2] is described as follows: folding enthalpy; higher = less favourable; fluorescence melt of hairpins on a sequencing array, two-state fit. Particulars: sodium 0.088 M. The method, boiled down: as §1

With GCAGACGCGAAAGCGTGC (((..(((....)))))), the Tm in data set [1] came out at 52 °C. The folding enthalpy in data set [2] is -11.8 kcal/mol.

With GCAGACGGAAACATCCGC ((.((.(....).)).)), the Tm in data set [1] amounted to 26.5 °C. In data set [2], the folding enthalpy is -13.3 kcal/mol.

GCAGACGGAAACGCCTGC ((((.((....)).)))): the Tm in data set [1] was 56 °C. In addition, the folding enthalpy in data set [2] is -51.1 kcal/mol.

In the case of GCAGACGGAAACGTCCAC (..((((....))))..), the Tm in data set [1] was 32.1 °C. The folding enthalpy in data set [2] is -9.46 kcal/mol.

Take GCAGACTCGAAAGAGTGC (((..(((....)))))): the Tm in data set [1] came to 43.4 °C. For the same sequence, the folding enthalpy in data set [2] was -16 kcal/mol.

As to GCAGAGCGAAAGCCCGGC ((.(.((....)).).)), in data set [1], the Tm worked out at 44.8 °C. Also, the folding enthalpy in data set [2] was -17.9 kcal/mol.

Turning to GCAGAGCGAAAGCTCAGC ((.((((....)))).)), in data set [1], the Tm was determined as 64.8 °C. The folding enthalpy in data set [2] is -20.4 kcal/mol.

With GCAGAGCGAAAGCTCCGC ((.((((....)))).)), the Tm in data set [1] turned out to be 61.1 °C. For the same sequence, the folding enthalpy in data set [2] is -16.8 kcal/mol.

For the sequence GCAGAGGGAAACCTCCAC (..((((....))))..), in data set [1], the Tm worked out at 25.4 °C. Also, the folding enthalpy in data set [2] is -13.7 kcal/mol.

Turning to GCAGAGGGAAACCTCTGC (((((((....))))))), in data set [1], the Tm worked out at 67.9 °C. In data set [2], the folding enthalpy was -46.2 kcal/mol.

Turning to GCAGCAGGAAACCGCTGC (((((.(....).))))), the Tm in data set [1] was found to be 58.1 °C. For the same sequence, the folding enthalpy in data set [2] is -41.3 kcal/mol.

In the case of GCAGCAGGAAACTGCCAC (..((((....))))..), in data set [1], the Tm was found to be 31.6 °C. Also, in data set [2], the folding enthalpy was -11 kcal/mol.

Consider GCAGCATCGAAAGATTGC (((..(((....)))))), for which the Tm in data set [1] is 33.9 °C. Besides, the folding enthalpy in data set [2] was -16.9 kcal/mol.

Take GCAGCCACGAAAGTGTGC (((..(((....)))))): the Tm in data set [1] was 40.2 °C. In data set [2], the folding enthalpy was -12.5 kcal/mol.

Take GCAGCCGAAAGGCACTGC ((((((....)))..))): the Tm in data set [1] was found to be 45.4 °C. For the same sequence, the folding enthalpy in data set [2] was -13.7 kcal/mol.

Consider GCAGCCGAAAGGCATGC ((((((....))).))), for which, in data set [1], the Tm came to 62 °C. In addition, the folding enthalpy in data set [2] is -19.6 kcal/mol.

For GCAGCCGAAAGGCGATGC ((((((....)))..))), the Tm in data set [1] came out at 53.2 °C. In data set [2], the folding enthalpy was -14.2 kcal/mol.

With GCAGCCGAAAGGCGTGC ((((((....))).))), the Tm in data set [1] was 65 °C. Moreover, the folding enthalpy in data set [2] is -16.5 kcal/mol.

As to GCAGCCGAAAGGCGTTGC ((((((....)))..))), the Tm in data set [1] was 53.3 °C. Further, the folding enthalpy in data set [2] was -13.8 kcal/mol.

For GCAGCGCGAAAGCACAGC ((.(.((....)).).)), the Tm in data set [1] worked out at 43.8 °C. For the same sequence, the folding enthalpy in data set [2] was -19.9 kcal/mol.

GCAGCGCGAAAGCAGTGC (((..((....))..))): the Tm in data set [1] came out at 52.8 °C. In addition, in data set [2], the folding enthalpy is -18.1 kcal/mol.

Regarding GCAGCGCGAAAGCGTCGC ((..(((....)))..)), the Tm in data set [1] came to 57.1 °C. Moreover, the folding enthalpy in data set [2] was -17.5 kcal/mol.

As to GCAGCGCGAAAGCTCAGC ((.(.((....)).).)), the Tm in data set [1] worked out at 39.9 °C. In addition, in data set [2], the folding enthalpy was -10.6 kcal/mol.

Consider GCAGCGCGAAAGCTTTGC (((..((....))..))), for which the Tm in data set [1] was 37.4 °C. For the same sequence, the folding enthalpy in data set [2] is -16.7 kcal/mol.

In the case of GCAGCGGGAAACTGCTGC (((((.(....).))))), the Tm in data set [1] came out at 66 °C. Moreover, the folding enthalpy in data set [2] is -43.1 kcal/mol.

GCAGCTACGAAAGTATGC (((..(((....)))))): the Tm in data set [1] worked out at 36.1 °C. The folding enthalpy in data set [2] is -15 kcal/mol.

Consider GCAGCTCGAAAGAGATGC (((.(((....))).))), for which the Tm in data set [1] amounted to 68.6 °C. In addition, the folding enthalpy in data set [2] was -42.1 kcal/mol.

In the case of GCAGCTGGAAACAGCCGC ((.((((....)))).)), the Tm in data set [1] stood at 50.6 °C. Besides, the folding enthalpy in data set [2] is -29.3 kcal/mol.

On to GCAGGACGAAAGTCGTGC (((.(((....))).))), for which, in data set [1], the Tm turned out to be 62.6 °C. Also, the folding enthalpy in data set [2] is -42.8 kcal/mol.

GCAGGAGGAAACTCCCGC ((.((((....)))).)): the Tm in data set [1] is 45.8 °C. Besides, in data set [2], the folding enthalpy is -24.1 kcal/mol.

GCAGGATCGAAAGATTGC (((..(((....)))))): in data set [1], the Tm came out at 31.4 °C. For the same sequence, in data set [2], the folding enthalpy was -19.8 kcal/mol.

For GCAGGCCGAAAGGCTGC (((.(((....)))))), the Tm in data set [1] worked out at 67.3 °C. Further, in data set [2], the folding enthalpy was -22.2 kcal/mol.

With GCAGGCGAAAGCCAATGC ((((((....)))..))), the Tm in data set [1] stood at 49.1 °C. In addition, the folding enthalpy in data set [2] was -15.5 kcal/mol.

For GCAGGCGAAAGCCCATGC ((((((....)))..))), in data set [1], the Tm was found to be 41.4 °C. The folding enthalpy in data set [2] was -13.2 kcal/mol.

GCAGGCGAAAGCCCTGC ((((((....))).))): the Tm in data set [1] is 65.6 °C. Besides, the folding enthalpy in data set [2] is -19.2 kcal/mol.

With GCAGGCGAAAGCCGTGC ((((((....))).))), in data set [1], the Tm is 62.8 °C. Moreover, the folding enthalpy in data set [2] is -17.1 kcal/mol.

Take GCAGGCGAAAGCCTATGC ((((((....)))..))): the Tm in data set [1] worked out at 47.6 °C. Moreover, in data set [2], the folding enthalpy is -13.9 kcal/mol.
